In ChEMBL document CHEMBL1773037, “Evaluation of superior BACE1 cleavage sequences containing unnatural amino acids” (Bioorg Med Chem, 2011) one finds Km and kcat data, which are given here for one protein.

Substrate in the data set: CC[C@H](C)[C@H](N)C(=O)N[C@@H](CCCCN)C(=O)N[C@H](C(=O)N[C@@H](CCC(=O)O)C(=O)N[C@@H](CCC(=O)O)C(=O)N[C@H](C(=O)N[C@@H](CO)C(=O)N[C@@H](CCC(=O)O)C(=O)N[C@H](C(=O)N[C@@H](CC(N)=O)C(=O)N[C@@H](CC(C)C)C(=O)N[C@@H](CC(=O)O)C(=O)N[C@@H](C)C(=O)N[C@@H](CCC(=O)O)C(=O)N[C@@H](Cc1ccccc1)C(=O)N[C@@H](CCCNC(=N)N)C(=O)N[C@@H](Cc1cnc[nH]1)C(=O)N[C@@H](CC(=O)O)C(=O)N[C@@H](CO)C(=O)NCC(N)=O)C(C)C)[C@@H](C)CC)[C@@H](C)O
Nature of the data set: Activity of recombinant BACE assessed as substrate cleavage at 105 uM after 15 mins by HPLC analysis. In a few lines:
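Kinetic run: rBACE1 (33 nM) added to eicosapeptide amide at final concentrations 0–105, 37 °C, 15 min. Aliquots analysed by HPLC, and initial rates taken from the decrease in substrate peak area. Km obtained from a plot of [S]/v versus [S]. Measurements done three times and averaged.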

The term Km denotes the substrate concentration at which the rate is half of its maximum. One may read the kcat as the maximal rate divided by the concentration of active sites.

B1: Beta-secretase 1 (Homo sapiens), P56817 (protein)
chain: MAQALPWLLLWMGAGVLPAHGTQHGIRLPLRSGLGGAPLGLRLPRETDEEPEEPGRRGSFVEMVDNLRGKSGQGYYVEMTVGSPPQTLNILVDTGSSNFAVGAAPHPFLHRYYQRQLSSTYRDLRKGVYVPYTQGKWEGELGTDLVSIPHGPNVTVRANIAAITESDKFFINGSNWEGILGLAYAEIARPDDSLEPFFDSLVKQTHVPNLFSLQLCGAGFPLNQSEVLASVGGSMIIGGIDHSLYTGSLWYTPIRREWYYEVIIVRVEINGQDLKMDCKEYNYDKSIVDSGTTNLRLPKKVFEAAVKSIKAASSTEKFPDGFWLGEQLVCWQAGTTPWNIFPVISLYLMGEVTNQSFRITILPQQYLRPVEDVATSQDDCYKFAISQSSTGTVMGAVIMEGFYVVFDRARKRIGFAVSACHVHDEFRTAAVEGPFVTLDMEDCGYNIPQTDESTLMTIAYVMAAICALFMLPLCLMVCQWRCLRCLRQQHDDFADDISLLK
As for B1, the Km turned out to be 5.5 µM and the kcat stood at 1720 s⁻¹.
